ChEMBL document CHEMBL1811845, “Modulation of GABAA-receptors by honokiol and derivatives: subtype selectivity and structure-activity relationship” (J Med Chem, 2011)

What was measured:
[1] = target: T1, Gamma-aminobutyric acid receptor subunit alpha-1/ beta-1 (Homo sapiens, UniProt P14867+P18505); experiment: Modulation of GABA Aalpha1beta1 receptor expressed in Xenopus laevis oocytes assessed as potentiation of GABA-induced chloride current at holding potential -70 mV by two-microelectrode voltage clamp technique; type: cell-based, Oocyte
T1 sequence (P14867 whole entry): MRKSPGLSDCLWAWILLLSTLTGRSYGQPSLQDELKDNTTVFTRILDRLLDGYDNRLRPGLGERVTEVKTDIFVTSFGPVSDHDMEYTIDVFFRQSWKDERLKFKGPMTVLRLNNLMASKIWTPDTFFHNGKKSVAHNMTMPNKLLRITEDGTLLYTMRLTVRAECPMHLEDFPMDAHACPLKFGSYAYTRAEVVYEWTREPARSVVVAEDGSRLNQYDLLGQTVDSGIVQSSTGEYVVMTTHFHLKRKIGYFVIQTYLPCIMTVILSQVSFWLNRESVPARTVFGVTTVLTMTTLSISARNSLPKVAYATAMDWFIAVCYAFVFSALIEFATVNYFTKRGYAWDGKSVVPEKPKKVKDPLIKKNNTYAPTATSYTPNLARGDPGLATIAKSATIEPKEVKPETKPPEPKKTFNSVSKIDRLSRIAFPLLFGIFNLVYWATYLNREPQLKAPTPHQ
T1 sequence (P18505 whole entry): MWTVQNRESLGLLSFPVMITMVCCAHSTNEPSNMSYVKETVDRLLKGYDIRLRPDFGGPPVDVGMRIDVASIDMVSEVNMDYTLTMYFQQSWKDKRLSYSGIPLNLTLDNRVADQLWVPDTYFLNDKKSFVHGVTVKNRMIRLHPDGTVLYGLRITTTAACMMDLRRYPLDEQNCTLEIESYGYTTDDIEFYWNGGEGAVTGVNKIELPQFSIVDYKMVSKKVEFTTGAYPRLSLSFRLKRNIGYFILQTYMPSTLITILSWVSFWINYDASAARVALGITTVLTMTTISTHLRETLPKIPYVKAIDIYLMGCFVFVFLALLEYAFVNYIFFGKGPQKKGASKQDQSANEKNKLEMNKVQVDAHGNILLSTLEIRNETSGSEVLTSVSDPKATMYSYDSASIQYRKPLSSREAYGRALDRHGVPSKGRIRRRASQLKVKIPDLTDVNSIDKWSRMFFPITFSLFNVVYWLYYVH
Procedure, shortened: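 Stage V–VI Xenopus oocytes were injected with subunit cRNAs, with α1 and β1 mixed 3:1 for α1β1, and kept at +18 °C in modified ND96 at pH 7.4. Two-electrode voltage clamp was run at -70 mV and ambient temperature. Test GABA gave 3–7% of maximal current, set for each oocyte. Enhancement was (I(GABA+compound)/IGABA) − 1. EC50 came from a Hill fit. DMSO (max 0.3%) was matched in controls.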

[2] = target: T2, Gamma-aminobutyric acid receptor subunit alpha-2/beta-2 (Homo sapiens, UniProt P47869+P47870); experiment: Modulation of GABA Aalpha2beta2 receptor expressed in Xenopus laevis oocytes assessed as potentiation of GABA-induced chloride current at holding potential -70 mV by two-microelectrode voltage clamp technique; type: cell-based, Oocyte
T2 sequence (P47870 whole entry): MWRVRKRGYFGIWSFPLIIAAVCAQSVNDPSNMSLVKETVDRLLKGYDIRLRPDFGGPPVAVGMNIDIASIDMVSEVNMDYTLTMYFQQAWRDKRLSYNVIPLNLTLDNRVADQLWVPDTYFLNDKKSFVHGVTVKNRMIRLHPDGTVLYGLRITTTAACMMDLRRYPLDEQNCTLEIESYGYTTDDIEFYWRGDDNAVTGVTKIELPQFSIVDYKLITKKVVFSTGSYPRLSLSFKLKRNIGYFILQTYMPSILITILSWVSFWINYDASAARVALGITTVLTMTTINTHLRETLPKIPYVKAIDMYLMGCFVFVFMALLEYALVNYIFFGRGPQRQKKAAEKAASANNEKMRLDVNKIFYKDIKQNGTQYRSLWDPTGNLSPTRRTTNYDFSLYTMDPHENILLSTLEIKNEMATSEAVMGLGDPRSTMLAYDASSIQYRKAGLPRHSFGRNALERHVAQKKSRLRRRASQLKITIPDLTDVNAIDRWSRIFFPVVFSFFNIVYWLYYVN
T2 sequence (P47869 whole entry): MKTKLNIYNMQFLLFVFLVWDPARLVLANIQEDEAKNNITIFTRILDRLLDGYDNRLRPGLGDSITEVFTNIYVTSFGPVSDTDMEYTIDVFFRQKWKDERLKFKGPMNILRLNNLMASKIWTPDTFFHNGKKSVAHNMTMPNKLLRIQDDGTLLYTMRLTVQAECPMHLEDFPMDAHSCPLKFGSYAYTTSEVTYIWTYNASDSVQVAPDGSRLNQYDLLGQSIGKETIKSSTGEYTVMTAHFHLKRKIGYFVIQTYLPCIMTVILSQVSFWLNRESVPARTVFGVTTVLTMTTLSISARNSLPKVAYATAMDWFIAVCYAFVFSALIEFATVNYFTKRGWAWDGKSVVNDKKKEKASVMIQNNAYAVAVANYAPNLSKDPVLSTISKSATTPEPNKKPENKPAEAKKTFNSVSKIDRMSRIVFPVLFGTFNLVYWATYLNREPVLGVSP
Procedure, shortened: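 Stage V–VI Xenopus oocytes, defolliculated with 2 mg/mL collagenase, injected with α(1, 2, 3 or 5) and β2 cRNAs mixed 1:1, then kept at 18 °C in ND96 (pH 7.4). Enhancement = I(GABA+compound)/IGABA − 1. Curves were Hill-fitted for EC50. Bath DMSO was at most 0.3%, matched in controls.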

[3] = target: Gamma-aminobutyric acid receptor subunit alpha-3/ beta-2 (Homo sapiens) (UniProt P47870+P34903); experiment: Modulation of GABA Aalpha3beta2 receptor expressed in Xenopus laevis oocytes assessed as potentiation of GABA-induced chloride current at holding potential -70 mV by two-microelectrode voltage clamp technique relative to GABA; type: cell-based; conditions: Oocyte
Procedure, shortened: (§1)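 Oocytes were injected with α1, α2, α3 or α5 plus β2 cRNA at a 1:1 ratio and stored at 18 °C in ND96, pH 7.4. Enhancement was (I(GABA+compound)/IGABA)−1, and concentration-response data were Hill-fitted for EC50 and nH. Matched DMSO was ≤0.3%.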

[4] = target: Gamma-aminobutyric acid receptor subunit alpha-5/beta-2 (Homo sapiens) (UniProt P47870+P31644); experiment: Modulation of GABA Aalpha5beta2 receptor expressed in Xenopus laevis oocytes assessed as potentiation of GABA-induced chloride current at holding potential -70 mV by two-microelectrode voltage clamp technique relative to GABA; type: cell-based; conditions: Oocyte; procedure, shortened: as §1
[5] = target: Gamma-aminobutyric acid receptor subunit alpha-1/ beta-1 (Homo sapiens) (UniProt P14867+P18505); experiment: Modulation of GABA Aalpha1beta1 receptor expressed in Xenopus laevis oocytes assessed as potentiation of GABA-induced chloride current at holding potential -70 mV by two-microelectrode voltage clamp technique relative to GABA; type: cell-based; conditions: Oocyte
Procedure, shortened: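 Stage V–VI female Xenopus oocytes were defolliculated with collagenase and injected with α1 and β1 cRNA at a 3:1 ratio. Oocytes were held at 18 °C in ND96, pH 7.4. Enhancement was (I(GABA+compound)/IGABA)−1, and EC50 and nH came from Hill fits. DMSO was ≤0.3% and matched in controls.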

Structure (SMILES): C=CCc1ccc(O)c(-c2ccc(O)c(CC=C)c2)c1 [HONOKIOL]
- EC50 [1]: 57 µM
- EC50 [2]: 46.4 µM
- Smax [3]: 2390%
- Smax [4]: 347%
- Smax [5]: 260%
